Assay results from ChEMBL document CHEMBL4152246, “Natural oxyprenylated coumarins are modulators of melanogenesis” (Eur J Med Chem, 2018).
Active and inactive are the calls of the source. The rule behind the calls is not given here.

What was measured:
Melan-a [1] = assay: Cytotoxicity against mouse Melan-a cells assessed as effect on cell viability at <2 uM after 24 to 72 hrs by trypan blue exclusion assay; type: cell-based
Melan-a [2] = assay: Inhibition of melanogenesis in mouse Melan-a cells assessed as effect on whitening property at 40 uM after 48 hrs; type: functional, cell-based
How it was run: (§1)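 Melan-a murine melanocytes in RPMI 1640 with 10% FBS, penicillin/streptomycin and 200 nM PMA at 37 °C and 5% CO2. Seeded at 60,000 cells/well in 6-well plates and treated 48 h with 1–40 µM from 1000X DMSO stock (final 0.1% DMSO) or DMSO alone. For line 1, cells were pretreated 1 h with 1 µM ICI 182780. Melanin is read as A405, % of control.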

Melan-a [3] = assay: Induction of melanogenesis in mouse Melan-a cells assessed as effect on tanning property at 40 uM after 48 hrs; type: functional, cell-based
Melan-a [4] = assay: Induction of melanogenesis in mouse Melan-a cells assessed as increase in melanin content at 10 to 40 uM after 48 hrs; type: functional, cell-based; how it was run: as §1
Melan-a [5] = assay: Induction of melanogenesis in mouse Melan-a cells assessed as increase in melanin content at 40 uM after 72 hrs relative to control; type: functional
How it was run: (§2)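 Melan-a cells in PMA-containing RPMI/10% FBS, treated 3 days at 40 µM (0.1% DMSO final) against DMSO-treated controls. Pellets were washed in PBS and extracted with water/EtOH–ether (1/1). Melanin was solubilized in 1 M NaOH/DMSO 90/10 at 80 °C for 1 h, read as A405 and expressed as % of control. Mean ± SEM, t test.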

Melan-a [6] = assay: Induction of melanogenesis in mouse Melan-a cells assessed as increase in melanin content at 40 uM; type: functional, cell-based
[7] = Photostability of the compound assessed as compound degradation under sunlight exposed for 6 days in EtOH solution measured by TLC method; type: physicochemical; settings: 144 h
Melan-a [8] = assay: Increase in TRP2 expression in mouse Melan-a cells at 40 uM after 48 hrs by Western blot analysis
Melan-a [9] = assay: Increase in TRP2 mRNA expression in mouse Melan-a cells at 40 uM after 24 hrs by SYBR green dye based qRT-PCR analysis; type: functional, cell-based
How it was run: (§3)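 Real-time PCR on Melan-a cells given 40 µM for 24 h. Total RNA was isolated with TRIzol, and Ct values of tyrosinase, TRP-1, TRP-2 and MITF were normalized to cyclophilin A1. Mean of three independent experiments in duplicate.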

Melan-a [10] = assay: Increase in Rab27a expression in mouse Melan-a cells at 40 uM after 48 hrs by Western blot analysis
[11] = Photostability of the compound assessed as compound degradation under sunlight exposed for 6 days in EtOH solution measured in presence of UV-A filter Uvinul A by TLC method; type: physicochemical; settings: 144 h
Melan-a [12] = assay: Cytotoxicity against mouse Melan-a cells assessed as effect on cell viability at 40 uM after 24 to 72 hrs by trypan blue exclusion assay; type: cell-based
How it was run: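 Melan-a cells seeded at 60,000/well in 6-well plates and treated at 40 µM (0.1% DMSO) for the indicated times. Cells were trypsinized, pelleted at 4 °C, stained with 0.25% trypan blue in PBS and counted in a Malassez chamber. Viability % = [1 − (blue/total cells)] × 100. Mean ± SEM of three independent experiments in duplicate.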

Melan-a [13] = assay: Increase in MITF expression in mouse Melan-a cells at 40 uM after 48 hrs by Western blot analysis
Melan-a [14] = assay: Increase in tyrosinase mRNA expression in mouse Melan-a cells at 40 uM after 24 hrs by SYBR green dye based qRT-PCR analysis; type: functional, cell-based; how it was run: as §3
Melan-a [15] = assay: Increase in TRP1 expression in mouse Melan-a cells at 40 uM after 48 hrs by Western blot analysis
Melan-a [16] = assay: Increase in MITF mRNA expression in mouse Melan-a cells at 40 uM after 24 hrs by SYBR green dye based qRT-PCR analysis; type: functional, cell-based; how it was run: as §3
[17] = target: Estrogen receptor beta (Mus musculus) (UniProt O08537); assay: Binding affinity to ERbeta in mouse Melan-a cells; type: cell-based
[18] = target: Estrogen receptor beta (Mus musculus) (UniProt O08537); assay: Agonist activity at ERbeta in mouse Melan-a cells assessed as increase in melanin content at 40 uM measured after 48 hrs in presence of ER antagonist ICI 182780; type: cell-based; how it was run: as §1
Melan-a [19] = assay: Increase in TRP1 mRNA expression in mouse Melan-a cells at 40 uM after 24 hrs by SYBR green dye based qRT-PCR analysis; type: functional, cell-based; how it was run: as §3
Melan-a [20] = assay: Induction of melanogenesis in mouse Melan-a cells assessed as effect on pigmentation at 40 uM after 72 hrs by photography; type: functional, cell-based
How it was run: (§4)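 Melan-a cells treated with 40 µM or solvent vehicle for 3 days, then photographed to record pigmentation.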

Melan-a [21] = assay: Increase in tyrosinase expression in mouse Melan-a cells at 40 uM after 48 hrs by Western blot analysis
Melan-a [22] = assay: Induction of melanogenesis in mouse Melan-a cells assessed as pro-pigmentation at 40 uM after 48 hrs relative to control; type: functional; how it was run: as §1
Melan-a [23] = assay: Effect on TRP2 expression in mouse Melan-a cells at 40 uM after 48 hrs by western blot analysis (reference value: 1)
Melan-a [24] = assay: Decrease in tyrosinase mRNA expression in mouse Melan-a cells at 40 uM after 24 hrs by SYBR green dye based qRT-PCR analysis relative to control; type: functional; how it was run: as §3
Melan-a [25] = assay: Inhibition of melanogenesis in mouse Melan-a cells assessed as reduction in melanin content at 40 uM; type: functional, cell-based
Melan-a [26] = assay: Inhibition of melanogenesis in mouse Melan-a cells assessed as reduction in melanin content at 40 uM after 72 hrs relative to control; type: functional; how it was run: as §2
Melan-a [27] = assay: Inhibition of melanogenesis in mouse Melan-a cells assessed as effect on whitening property measured after 48 hrs; type: functional, cell-based; how it was run: as §1
Melan-a [28] = assay: Antimelanogenic activity in mouse Melan-a cells assessed as inhibition of UV irradiation-stimulated melanin synthesis at 40 uM measured after 48 hrs
Melan-a [29] = assay: Effect on MITF expression in mouse Melan-a cells at 40 uM after 48 hrs by western blot analysis (reference value: 1)
Melan-a [30] = assay: Inhibition of melanogenesis in mouse Melan-a cells assessed as effect on pigmentation at 40 uM after 72 hrs by photography; type: functional, cell-based; how it was run: as §4
Melan-a [31] = assay: Decrease in TRP1 mRNA expression in mouse Melan-a cells at 40 uM after 24 hrs by SYBR green dye based qRT-PCR analysis relative to control; type: functional; how it was run: as §3
Melan-a [32] = assay: Effect on TRP1 expression in mouse Melan-a cells at 40 uM after 48 hrs by western blot analysis (reference value: 1)
Melan-a [33] = assay: Decrease in MITF mRNA expression in mouse Melan-a cells at 40 uM after 24 hrs by SYBR green dye based qRT-PCR analysis relative to control; type: functional; how it was run: as §3
Melan-a [34] = assay: Antimelanogenic activity in mouse Melan-a cells assessed as inhibition of alpha-MSH-stimulated melanin synthesis at 40 uM measured after 48 hrs
Melan-a [35] = assay: Decrease in TRP2 mRNA expression in mouse Melan-a cells at 40 uM after 24 hrs by SYBR green dye based qRT-PCR analysis relative to control; type: functional; how it was run: as §3
Melan-a [36] = assay: Effect on tyrosinase expression in mouse Melan-a cells at 40 uM after 48 hrs by western blot analysis (reference value: 1)
Melan-a [37] = assay: Effect on Rab27a expression in mouse Melan-a cells at 40 uM after 48 hrs by western blot analysis (reference value: 1)

Sequence of Estrogen receptor beta (Mus musculus) (O08537 whole entry): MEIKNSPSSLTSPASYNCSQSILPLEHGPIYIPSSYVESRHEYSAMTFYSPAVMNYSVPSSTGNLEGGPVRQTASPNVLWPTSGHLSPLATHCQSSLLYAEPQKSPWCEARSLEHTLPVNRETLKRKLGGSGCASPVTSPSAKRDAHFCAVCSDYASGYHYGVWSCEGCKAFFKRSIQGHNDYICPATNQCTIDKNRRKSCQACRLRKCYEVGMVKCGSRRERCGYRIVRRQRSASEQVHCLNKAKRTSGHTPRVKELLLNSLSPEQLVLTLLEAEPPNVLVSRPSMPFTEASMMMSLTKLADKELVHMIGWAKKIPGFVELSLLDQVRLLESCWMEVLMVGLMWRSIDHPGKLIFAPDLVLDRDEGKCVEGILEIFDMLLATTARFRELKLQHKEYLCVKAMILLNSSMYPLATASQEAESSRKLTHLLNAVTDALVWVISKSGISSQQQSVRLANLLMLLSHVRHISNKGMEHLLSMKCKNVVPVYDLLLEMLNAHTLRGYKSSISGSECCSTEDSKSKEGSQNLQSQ

With CC(C)=CCC/C(C)=C/COc1c2occc2cc2ccc(=O)oc12 the Activity (Melan-a [1]) was “Toxic”.
In the case of COc1c(OC/C=C(\C)CCC=C(C)C)ccc2ccc(=O)oc12, the inhibition (Melan-a [2]) is reported as “inactive” and the Activity (Melan-a [3]) is reported as “inactive”.
With COc1c(OCC=C(C)C)ccc2ccc(=O)oc12 the inhibition (Melan-a [2]) was “inactive” and the Activity (Melan-a [3]) was “inactive”.
With COc1cc(OC/C=C(\C)CCC=C(C)C)c2ccc(=O)oc2c1 the inhibition (Melan-a [2]) was “inactive” and the Activity (Melan-a [3]) was “inactive”.
For COc1cc2ccc(=O)oc2cc1OC/C=C(\C)CCC=C(C)C, the inhibition (Melan-a [2]) was “inactive” and the Activity (Melan-a [3]) was “inactive”.
With CC(C)=CCOc1ccc2ccc(=O)oc2c1 [7-PRENYLOXYCOUMARIN] the Activity (Melan-a [4]) was “Active”, the “fold change (FC)” value (Melan-a [5]) was 6 and the Activity (Melan-a [6]) was “Dose-dependent effect”. The Stability [7] was “Unstable”, the Activity (Melan-a [8]) was “Active” and the Activity (Melan-a [9]) was “Active”. For the same compound, the Activity (Melan-a [10]) was “Active”, the Stability [11] was “Stable” and the Activity (Melan-a [12]) was “Non-Toxic”. The Activity (Melan-a [13]) was “Active”, the Activity (Melan-a [14]) was “Active” and the Activity (Melan-a [15]) was “Active”. For the same compound, the Activity (Melan-a [16]) was “Active”, the Activity [17] was “Active” and the Activity [18] was “Active”. For the same compound, the Activity (Melan-a [19]) was “Active”, the Activity (Melan-a [20]) was “Active” and the Activity (Melan-a [21]) was “Active”.
For CC(C)=CCC/C(C)=C/COc1ccc2ccc(=O)oc2c1 [AURAPTENE], the “fold change (FC)” value (Melan-a [22]) was 1.3, the “fold change (FC)” value (Melan-a [5]) was 2 and the Activity (Melan-a [6]) was “Dose-dependent effect”. For the same compound, the Stability [7] was “Unstable”, the Stability [11] was “Stable” and the Activity (Melan-a [12]) was “Non-Toxic”. For the same compound, the Activity [17] was “Active” and the Activity (Melan-a [20]) was “Active”.
With CC(C)=CCC/C(C)=C/COc1c2ccoc2cc2oc(=O)ccc12 [BERGAMOTTIN] the Activity (Melan-a [1]) was “Toxic”.
With CC(C)=CCOc1c2ccoc2cc2oc(=O)ccc12 [ISOIMPERATORIN] the Activity (Melan-a [1]) was “Toxic”.
With CC(C)=CCOc1c2occc2cc2ccc(=O)oc12 [PENTOSALEN] the inhibition (Melan-a [2]) was “inactive”, the Activity (Melan-a [3]) was “inactive” and the Activity (Melan-a [1]) was “Toxic”.
With O=c1ccc2ccc(O)cc2o1 [UMBELLIFERONE] the inhibition (Melan-a [2]) was “inactive”, the Activity (Melan-a [12]) was “Non-Toxic” and the Activity (Melan-a [3]) was “inactive”.
With CC(C)=CCC/C(C)=C/CC/C(C)=C/COc1ccc2ccc(=O)oc2c1 [UMBELLIPRENIN] the “fold change (FC)” value (Melan-a [23]) was 0.3, the “fold change (FC)” value (Melan-a [24]) was over 2 and the inhibition (Melan-a [25]) was “Dose-dependent effect”. The inhibition at 40 µM (Melan-a [26]) was over 70%, the inhibition (Melan-a [27]) was “Dose-dependent effect” and the inhibition (Melan-a [28]) was “Active”. The “fold change (FC)” value (Melan-a [29]) was 0.5, the inhibition (Melan-a [30]) was “Active” and the Activity (Melan-a [12]) was “Non-Toxic”. For the same compound, the “fold change (FC)” value (Melan-a [31]) was over 2, the “fold change (FC)” value (Melan-a [32]) was 0.1 and the “fold change (FC)” value (Melan-a [33]) was over 2. The inhibition (Melan-a [34]) was “Active”, the “fold change (FC)” value (Melan-a [35]) was over 2 and the “fold change (FC)” value (Melan-a [36]) was 1.6. The Activity [17] was “Active” and the “fold change (FC)” value (Melan-a [37]) was 0.3.
